# Data reported in the EternaBench riboswitch data.
# Test system: MS2 coat protein
# Test: apparent Kd, MS2 coat protein; higher = weaker binding; RNA-MaP array; FMN 200 µM where present
# Method in brief: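 On Illumina sequencing-chip clusters, designs were transcribed by stalled E. coli RNA polymerase and titrated with SNAP-549-labelled MS2 coat protein (0.7 or 1.5 nM, doubling to 3 µM), without and then with constant ligand, in 100 mM Tris-HCl pH 7.5, 80 mM KCl, 4 mM MgCl2, BSA, DTT, yeast tRNA and Tween-20. Apparent Kd is the median of filtered per-cluster curve fits to green signal normalised to red-channel RNA signal and control-cluster median Fmax.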
# [1] = designed as: OFF switch for flavin mononucleotide, no ligand
# [2] = ligand present: flavin mononucleotide, designed as: OFF switch for flavin mononucleotide
# [3] = designed as: ON switch for flavin mononucleotide, no ligand
# [4] = ligand present: flavin mononucleotide, designed as: ON switch for flavin mononucleotide
Sequence,apparent Kd [1],apparent Kd [2],apparent Kd [3],apparent Kd [4]
AAUUGACACGUAGGAUAUCGAUCUAUAUUAACUCGAGAAGGACGUACAUGAGGAUCACCCAUGUUUAAUGGAGUAGAUAUGUUG,82.8 nM,308 nM,–,–
GACAUACAUGAGGAUCACCCAUGUACAGACGUACAAGGAUAUGUGUGGAAACCGUACUAUACAGAAGGUGUUUGUC,–,–,73.1 nM,33.9 nM
GAGUAGUUGAAAGGAUAUCGAUUGUUAUAGAAUCGAGAAGGUUCUAACAUGAGGAUCACCCAUGUAGGACUAUUCCUGUGUAUC,–,–,12.9 nM,11 nM
UUAUUUCCUCAUGUACAUGAGGAACAUGAGGAUCACCCAUGUAGAAGGAUUUCAAUAAAAUUAAAAUAGGAUAUACAUAUAUUU,68.3 nM,81.6 nM,–,–
CUUUUGUGAGGAUAUUCGUAGUAGAUAAAUAAAACUAUUACGGAGAAGGCACAUGAGGAUCACCCAUGUUCCUU,16.7 nM,54.5 nM,–,–
GAACUAAAGCAUAGCUUUAGUCGUACAUGAGGAUCACCCAUGUAGGAUAUGGUAGGCAUAGCUUACUAGAAGGAUAGAGUGAUC,294 nM,82.4 nM,–,–
CGUUGACAUGAGGAUCACCCAUGUCAGAUUUGGUCAGGAUAUGGUGUGGUUUGGCUAUUGCCAGAAGGGACGUUUG,–,–,92.1 nM,58.5 nM
AUCAGCUCGUGAGGAUAUACGUCACUGCUUCGGCAGUGUGGUAAGAUCACAUGAGGAUCACCCAUGUAGAAGGCACGAGCUGAU,21.4 nM,471 nM,–,–
AACCUAUUACAGAAGGCCAGCUACAUGAGGAUCACCCAUGUCGAGUCAUGGAGGAUAUGUAGUAACCUGCACGCGGGCGGAUAC,–,–,50.7 nM,7.18 nM
AGUUGGCGAGGAUAUACAUGAGGAUCACCCAUGUGAAAUAGAAUAGUGAGGAAGAAAAGUAGAAGGCGCUGACA,58.6 nM,323 nM,–,–
AAAACUGGAGGAUAUACAUGAGGAUCACCCAUGUGUGGGUAGGCUGUGUCGGCGUCAGGUAGAAGGCCACAAAA,92.3 nM,136 nM,–,–
AAAAAAAAAAGUGAGGAUAUGGGAAAAUUAACAUGAGGAUCACCCAUGUGAUAAAAAAAAAAAAACCAGAAGGUACAAAAAAAAAA,–,–,69.5 nM,26.4 nM
GAGAAGUCAGGAUAUCCAUGGCGGCACUUGCGUGGUGGCGUGGAGAAGGGACAUGAGGAUCACCCAUGUAAAGC,54 nM,34.9 nM,–,–
AUGAGUAAAGCAGGAUAUCUAUUGUCUCUGAAACAUGAGGAUCACCCAUGUAGAGAAGGGCUAAGUCUUACUCUUCGGAGUUGA,9.98 nM,10.3 nM,–,–
UGCGUUUGAGGAUAUACGUAGAAUUAGAUUCAUGUAAAACUACAUGAGGAUCACCCAUGUAGAAGGCAAGCGCU,17.7 nM,79.4 nM,–,–
GGGCUGUCAGGAUAUCUCGGGCUCGGGUAAACUCGGGCUCGGGAGAAGGGACAUGAGGAUCACCCAUGUGGCCC,30.4 nM,33 nM,–,–
CCCUAGGUAGGAUAUACUUGGACUCGGCUGAUGUGCCUAAAACAUGAGGAUCACCCAUGUAGAAGGACUAAGGC,12.6 nM,11.6 nM,–,–
AGUUAAUAUCGAGGAUAUAAGUCUAGGACAUGAGGAUCACCCAUGUAUGUCUUAGAAGGCGAUAUUAACAGCAUGUUACAUGCA,–,–,28.3 nM,6.89 nM
AGUGUCGGCACAGGAUAUGAGAUGCCGGCAGACAUGAGGAUCACCCAUGUAAGCGAACCAGGCAGUCAGAAGGGUGAUCGACAA,–,–,46.8 nM,24.4 nM
UUAUGUUUUGUAGGAUAUCAUUAGUUAUGUAUUAUAAUUGAAAUUUUGAUUUGAGAAGGACAUUUACAUGAGGAUCACCCAUGU,13.4 nM,9.92 nM,–,–
GGAUCGAAUGUGAGGAUAUGCUGGUCCUUGGAUCAGCAGAAGGCACAUGAGGAUCACCCAUGUUUCCACGGUCC,127 nM,869 nM,–,–
UGGCGACAUGAGGAUCACCCAUGUAUUUCCAGUUAAGGAUAUAGGUGCUAGCAACGGCAGCUAGAAGGUGAGAUAA,–,–,42 nM,58 nM
UUCAGCUCGUCAGGAUAUACGUCACUGCUUCGGCAGUGUGGUAAGAUCACAUGAGGAUCACCCAUGUAGAAGGGACGAGCUGAG,12.3 nM,312 nM,–,–
